# Data published in ChEMBL document CHEMBL3124893 (J Med Chem, 2014).
# pEC50, pIC50, pKi: −log10 of the molar value.
# Columns and labels:
# [1] = Antifibrotic activity in C57BL6/J mouse Prox24 cells assessed as inhibition of TGF-beta1-induced COL1A1 mRNA expression incubated for 1 hr followed by TGF-beta1 challenge measured after 6 hrs by real-time PCR analysis; format: functional
# How it was run: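 mProx24 immortalized proximal tubular cells from C57BL6/J mouse kidneys in DMEM, 10% FCS, 37 °C, 5% CO2. Growth-arrested 24 h in 0.15% FCS. Pretreated 1 h with compound in DMEM/0.15% FCS (DMSO stocks 50, 20, 10, 1 mM), then human TGF-β1 5 ng/mL for 6 h. COL1A1 mRNA expressed relative to TGF-β1 alone (1.0). Mean ± SE of three experiments.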
# [2] = biological target: T1, Adenosine receptor A1 (Homo sapiens) (UniProt P30542); assay: Displacement of [3H]-R-PIA from recombinant human adenosine A1 receptor expressed in CHO cells at 10 uM after 60 mins by scintillation counting analysis relative to control; format: cell-based
# T1 sequence (whole entry): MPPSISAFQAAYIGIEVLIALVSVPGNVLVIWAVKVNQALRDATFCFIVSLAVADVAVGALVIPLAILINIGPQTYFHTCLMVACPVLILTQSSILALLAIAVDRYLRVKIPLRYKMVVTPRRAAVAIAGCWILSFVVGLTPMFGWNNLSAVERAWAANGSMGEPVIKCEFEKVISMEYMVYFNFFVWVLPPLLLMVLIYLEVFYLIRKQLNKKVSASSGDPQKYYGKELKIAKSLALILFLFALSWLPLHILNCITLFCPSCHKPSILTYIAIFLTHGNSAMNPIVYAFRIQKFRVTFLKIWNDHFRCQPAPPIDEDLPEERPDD
# Adenosine receptor A3 [3] = biological target: T2, Adenosine receptor A3 (Rattus norvegicus, UniProt P28647); assay: Displacement of [125I]-I-AB-MECA from rat adenosine A3 receptor expressed in RBL-2H3 cells after 60 mins by gamma counting analysis; format: cell-based
# T2 sequence (P28647 whole entry): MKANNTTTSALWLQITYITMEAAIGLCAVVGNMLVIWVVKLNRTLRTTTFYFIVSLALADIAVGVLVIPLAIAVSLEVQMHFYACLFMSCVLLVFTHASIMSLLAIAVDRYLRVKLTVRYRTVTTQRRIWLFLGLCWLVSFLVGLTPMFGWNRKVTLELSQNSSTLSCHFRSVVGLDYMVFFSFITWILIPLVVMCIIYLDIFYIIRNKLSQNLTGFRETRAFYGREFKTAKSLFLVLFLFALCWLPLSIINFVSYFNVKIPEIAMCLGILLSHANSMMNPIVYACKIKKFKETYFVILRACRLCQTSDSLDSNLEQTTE
# Adenosine receptor A3 [4] = biological target: T3, Adenosine receptor A3 (Homo sapiens, UniProt P0DMS8); assay: Displacement of [125I]-I-AB-MECA from recombinant human adenosine A3 receptor expressed in CHO cells after 60 mins by gamma counting analysis; format: cell-based
# T3 sequence (P0DMS8 whole entry): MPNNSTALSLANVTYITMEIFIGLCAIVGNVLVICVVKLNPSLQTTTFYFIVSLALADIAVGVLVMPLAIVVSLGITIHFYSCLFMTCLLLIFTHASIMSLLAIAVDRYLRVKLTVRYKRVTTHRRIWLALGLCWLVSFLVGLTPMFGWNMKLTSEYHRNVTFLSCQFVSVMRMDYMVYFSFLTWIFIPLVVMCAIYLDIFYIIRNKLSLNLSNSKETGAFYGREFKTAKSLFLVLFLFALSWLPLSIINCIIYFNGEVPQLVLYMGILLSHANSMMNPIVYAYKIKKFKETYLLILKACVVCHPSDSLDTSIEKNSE
# Adenosine receptor A2a [5] = biological target: T4, Adenosine receptor A2a (Homo sapiens, UniProt P29274); assay: Displacement of [3H]-CGS21680 from human adenosine A2A receptor expressed in HEK293 cells after 60 mins by scintillation counting analysis; format: cell-based
# How it was run: (§1)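 HEK-293 hA2AAR membranes (20 μg) incubated 60 min at 25 °C with 15 nM [3H]CGS21680 and increasing ligand concentrations in 50 mM Tris·HCl pH 7.4, 10 mM MgCl2. Nonspecific binding defined with 10 μM NECA. GF/B filtration, scintillation counting. Ki by Cheng–Prusoff. For weak binders, percent inhibition measured at 10 μM, 3–5 duplicate determinations.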
# [6] = biological target: T5, Adenosine receptor A3 (Homo sapiens) (UniProt P0DMS8); assay: Antagonist activity at recombinant human adenosine A3 receptor expressed in CHO cells assessed as forskolin-induced intracellular cAMP production preincubated for 45 mins followed by forskolin challenge measured after 15 mins by liquid scintillation counting analysis in presence of rolipram and adenosine deaminase relative to NECA; format: functional, cell-based; design: scale not given: the % may be the effect or the level left
# T5 sequence (whole entry): T3 sequence (P0DMS8 whole entry)
# How it was run: (§2)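 CHO cells stably expressing hA3AR, plated 24 h, washed in DMEM/50 mM HEPES pH 7.4, treated with agonists and/or test compounds plus rolipram 10 μM and adenosine deaminase 3 U/mL. Forskolin 10 μM added after 45 min, incubation continued 15 min. Lysed in 0.1 M HCl. cAMP quantified by [3H]cAMP (2 nM)–PKA competitive binding, GF/C filtration, scintillation counting. Expressed relative to NECA full agonist (100%). Curves from three determinations.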
# Adenosine receptor A3 [7] = biological target: T3, Adenosine receptor A3; assay: (§3) Partial agonist activity at recombinant human adenosine A3 receptor expressed in CHO cells assessed as […] of forskolin-induced intracellular cAMP production preincubated for 45 mins followed by forskolin challenge measured after 15 mins by liquid scintillation counting analysis in presence of rolipram and adenosine deaminase; format: functional, cell-based; how it was run: as §2
# [8] = biological target: T5, Adenosine receptor A3 (Homo sapiens); assay: as §3, with “production at 10 uM” for “production”, “deaminase relative to NECA” for “deaminase”; format: functional, cell-based; how it was run: as §2
# [9] = biological target: T6, Adenosine receptor A2b (Homo sapiens) (UniProt P29275); assay: Agonist activity at recombinant human adenosine A2B receptor expressed in CHO cells assessed as activation of intracellular cAMP production at 10 uM in presence of rolipram and adenosine deaminase relative to NECA; format: functional, cell-based
# T6 sequence (whole entry): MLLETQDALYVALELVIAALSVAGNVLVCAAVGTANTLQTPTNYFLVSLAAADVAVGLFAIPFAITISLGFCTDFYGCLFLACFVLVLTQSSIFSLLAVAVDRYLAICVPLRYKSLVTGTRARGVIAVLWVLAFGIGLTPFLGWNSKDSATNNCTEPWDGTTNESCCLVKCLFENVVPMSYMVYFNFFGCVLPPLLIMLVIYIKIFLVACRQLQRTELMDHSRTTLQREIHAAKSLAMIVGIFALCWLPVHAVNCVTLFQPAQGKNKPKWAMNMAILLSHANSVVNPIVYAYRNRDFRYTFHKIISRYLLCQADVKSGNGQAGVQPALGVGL
# How it was run: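 CHO cells stably expressing hA2BAR, plated 24 h, washed in DMEM with 50 mM HEPES pH 7.4, then exposed to compounds with rolipram 10 μM and adenosine deaminase 3 U/mL (no forskolin). Lysed in 0.1 M ice-cold HCl. cAMP measured by competitive binding of [3H]cAMP (2 nM) to protein kinase A against a 0–16 pmol standard curve, filtration, scintillation counting.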
# Adenosine receptor A1 = biological target: T7, Adenosine receptor A1 (Homo sapiens, UniProt P30542); assay: Displacement of [3H]-R-PIA from recombinant human adenosine A1 receptor expressed in CHO cells after 60 mins by scintillation counting analysis; format: cell-based
# T7 sequence (P30542 whole entry): T1 sequence (whole entry)
# Adenosine receptor A2a [10] = biological target: T4, Adenosine receptor A2a; assay: Displacement of [3H]-CGS21680 from human adenosine A2A receptor expressed in HEK293 cells at 10 uM after 60 mins by scintillation counting analysis relative to control; format: cell-based; how it was run: as §1
# T4 sequence (P29274 whole entry): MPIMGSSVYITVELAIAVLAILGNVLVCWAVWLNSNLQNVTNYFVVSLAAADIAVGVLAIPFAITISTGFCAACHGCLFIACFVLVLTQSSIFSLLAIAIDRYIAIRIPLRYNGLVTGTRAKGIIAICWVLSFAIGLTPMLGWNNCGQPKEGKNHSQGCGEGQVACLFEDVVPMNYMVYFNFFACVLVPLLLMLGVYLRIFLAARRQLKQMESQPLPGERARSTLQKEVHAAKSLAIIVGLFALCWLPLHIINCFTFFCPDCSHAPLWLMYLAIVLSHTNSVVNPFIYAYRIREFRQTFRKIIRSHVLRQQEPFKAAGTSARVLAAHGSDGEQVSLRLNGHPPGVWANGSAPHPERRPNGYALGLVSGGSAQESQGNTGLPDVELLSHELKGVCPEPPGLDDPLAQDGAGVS
pIC50 [1],inhibition [2],pKi (Adenosine receptor A3 [3]),pKi (Adenosine receptor A3 [4]),pKi (Adenosine receptor A2a [5]),Activity [6],pEC50 (Adenosine receptor A3 [7]),max activation [8],Activity [9],pKi (Adenosine receptor A1),inhibition (Adenosine receptor A2a [10]),Structure (SMILES)
6.08,31%,6.75,8.17,5.54,–,–,–,–,–,–,CCCCC#Cc1nc(NCC)c2ncn([C@H]3[C@H](O)[C@H](O)[C@@H]4C[C@@H]43)c2n1
5.21,29%,7.19,7.79,7.00,–,–,–,–,–,–,CCCCC#Cc1nc(N)c2ncn([C@H]3[C@H](O)[C@H](O)[C@@H]4C[C@@H]43)c2n1
4.98,38%,7.23,8.07,5.50,< 5%,–,–,–,–,–,CCCCC#Cc1nc(NCc2cccc(Br)c2)c2ncn([C@H]3[C@H](O)[C@H](O)[C@@H]4C[C@@H]43)c2n1
5.54,19%,7.97,8.11,5.48,< 5%,–,–,–,–,–,CCCCC#Cc1nc(NCc2cccc(Cl)c2)c2ncn([C@H]3[C@H](O)[C@H](O)[C@@H]4C[C@@H]43)c2n1
6.08,14%,6.64,8.31,5.13,–,7.34,29.1%,15.7%,–,–,CCCCC#Cc1nc(NC)c2ncn([C@H]3[C@H](O)[C@H](O)[C@@H]4C[C@@H]43)c2n1
5.10,48%,7.59,7.92,5.60,< 5%,–,–,–,–,–,CCCCC#Cc1nc(NCc2cccc(I)c2)c2ncn([C@H]3[C@H](O)[C@H](O)[C@@H]4C[C@@H]43)c2n1
4.93,–,7.41,8.04,5.66,–,–,–,–,5.66,–,CCCCC#Cc1nc(NC2CC2)c2ncn([C@H]3[C@H](O)[C@H](O)[C@@H]4C[C@@H]43)c2n1
5.50,21%,7.37,7.80,–,–,–,–,–,–,27%,CCCCC#Cc1nc(NCc2cccc(F)c2)c2ncn([C@H]3[C@H](O)[C@H](O)[C@@H]4C[C@@H]43)c2n1
< 4.30,–,7.24,6.80,5.75,–,–,–,–,5.80,–,CCCCC#Cc1nc(NC2CCCC2)c2ncn([C@H]3[C@H](O)[C@H](O)[C@@H]4C[C@@H]43)c2n1
